High-throughput results (PubChem BioAssay)
A selection: hits, their analogues and other compounds. The true share with any hit is near 3.5%.
Ecoli rRNA inh: selective bacterial rRNA inhibition in E. coli. E. coli WT GFP vs humanized-ribosome RFP mutants, fluorescence, 24 h; active compounds read low; DMSO median 0, no signal -100. GFP signal change (wild-type ribosome), % (test concentration not listed). hit rate 1.6% among 350,000;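 active = significant combined selectivity score with lowered wild-type GFP, culture density cut under 30%, mutant RFP and density less affected; inactive = any of these conditions unmet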
PGC1a acetyl inh: PGC1a acetylation modulation, inhibitor mode; hit rate 0.17% among 350,000; inhibition, % at 15.6 µM; U2OS PGC1a acetylation, AlphaScreen anti-acetyl-lysine; with virally co-expressed GCN5 acetyltransferase;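 active = every replicate shows inhibition of at least 40%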;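 note: 0% = neutral control wells and 100% = positive control wells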
ERAP1 HTS inh: ERAP1 (human) enzyme inhibition; inhibition, % at 10.7 µM; Q9NZ08; hit rate 0.15% among 340,000; recombinant ERAP1, Leu-AMC fluorescence, 60 min;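 active = mean replicate inhibition of at least 30%, or all replicates individually reaching that 30% level; inactive = mean below 30% and not every replicate reaching it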;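 note: 0% = neutral control wells and 100% = L-leucinethiol positive control wells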
Cneo AK release: causes C. neoformans cell lysis; lysis activity, % at 15 µM; adenylate kinase release luminescence, 4 h; normalised: neutral wells 0, clomiphene wells 100; hit rate 0.2% among 360,000;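 active = mean lysis activity across replicates of at least 80%, whatever share of replicates individually reach that level; inactive = mean lysis activity below 80%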
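Material – Cryptococcus neoformans yeast cells · Quantity – 5 × 10^6 yeast cells/mL · Buffer or medium – YPD medium · Compound – single dose · Timing – 4 h static compound exposure, 37 °C, read 1 h post-reagent · Signal – adenylate kinase release luminescence · Read-out basis – lysis from increased AK signal · Benchmarks – Clomiphene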
Env fusion inh: HIV envelope-mediated fusion inhibition; HeLa-JRFL Env/CEM21 cell fusion, luciferase; inhibition, % at 12.3 µM; hit rate 1.1% among 360,000;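 active = mean replicate inhibition score of at least 50 and every replicate individually at or above 50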;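 note: 0% = plate neutral controls and 100% = maraviroc near 300 nM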
FGF22 binding: FGF22 (human) thermal shift binding; Q9HCT0; recombinant FGF22 thermal shift, SYPRO orange fluorescence; percent of sucrose octasulfate shift, DMSO zero; hit rate 1.5% among 340,000; activity (Tm shift, normalised), % at 9.99 µM;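 active = mean Tm shift, scaled 0 neutral to 100 positive control, at about 1.3% or above, every replicate too, limit read from the data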
Target sequence (Q9HCT0 whole entry, looked up): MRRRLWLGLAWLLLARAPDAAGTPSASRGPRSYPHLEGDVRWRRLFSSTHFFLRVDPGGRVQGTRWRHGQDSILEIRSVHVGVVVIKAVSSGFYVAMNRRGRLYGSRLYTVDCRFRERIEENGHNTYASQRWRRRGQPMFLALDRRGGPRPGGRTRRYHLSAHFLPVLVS
Numbers without * were called inactive; · = no result given; ! = not confirmed by another sample; [ ] = dose if it differs, or a comment.

SMILES | Ecoli rRNA inh | PGC1a acetyl inh | ERAP1 HTS inh | Cneo AK release | Env fusion inh | FGF22 binding
Cc1nc(Cc2nnc(SCC(=O)N3c4ccccc4NC(=O)C3(C)C)o2)cs1 | 3 | 2 | 4 | 1 | -6 | 43*
COc1cc(/C=C/c2cc(C(F)(F)F)[nH]c(=O)n2)cc(OC)c1OC | -16 | 14 | 0 | · | -34 | 0
O=C(NCC1CC1)NC(=O)c1c(F)cccc1Cl | -4 | · | -1 | 0 | -14 | 0
Cc1nc(CN2CCCCC2)cc(=O)[nH]1 | 14 | -9 | -4 | 1 | -1 | 43*
CCc1ccc(CNC(=O)C2CCC(=O)N2C2CCCCC2)cc1 (stereo not given) | · | 1 | · | -6 | -32 | ·
Cc1c(C(=O)N(Cc2ccc(F)cc2)C2CCS(=O)(=O)C2)oc2ccccc12 (stereo not given) | -23* | 7 | 0 | -1 | 12 | 0
O=C(Nc1ccc(S(=O)(=O)N2CCCC2)cc1)c1cccnc1 | · | 2 | · | 0 | · | ·
CCC(Sc1nc2ccsc2c(=O)n1CCC(=O)O)C(=O)Nc1ccc(Cl)cc1 (stereo not given) | -8 | 2 | -5 | 0 | 2 | 0
CC(NC(=O)Cc1ccc(F)cc1)c1ccc(F)cc1 (stereo not given) | · | 4 | 3 | 9 | -5 | 0
Cc1ccc(S(=O)(=O)N2CCN(Cc3ccccc3)CC2)cc1 | -1 | · | 3 | -1 | -7 | 0
Nc1ccc(S(=O)(=O)c2ccc(N3CCOCC3)c(N)c2)cc1 | -4 | · | 2 | -1 | 81* | 0
CC(C)c1onc(C(=O)N2CCN(C(c3ccccc3)c3ccccc3)CC2)c1[N+](=O)[O-] | 11 | -14 | -2 | -3 | -25 | 0
O=C(Cn1c(C(F)(F)F)nc2ccccc21)Nc1ccccc1C(=O)O | -4 | -5 | -1 | 2 | 22 | ·
Cc1cc(Cl)ccc1OCC(=O)NNC(=O)C1CSC2(C)CCC(=O)N12 (stereo not given) | -3 | · | -1 | 0 | 71* | 0
COC(=O)C(C)Sc1n[nH]c(=S)s1 (stereo not given) | · | 3 | · | · | · | ·
O=C(NNC(=S)NC1CCCCC1)c1sc2ccccc2c1Cl | -20* | 5 | 9 | · | 6 | 0
[N-]=[N+]=NC[C@H](Cc1ccccc1)N1CC[C@@H](OCc2ccccc2)CCC1=O | -25* | · | -10 | 3 | 19 | 0
COc1cc(/C=C2\SC(=S)N(CC(=O)O)C2=O)ccc1OC(=O)c1ccco1 | -7 | · | 1 | -2 | 9 | 0
CC(C)(C)SC(=O)CC1NS(=O)(=O)OCC1NC(=O)OCC(Cl)(Cl)Cl (stereo not given) | -6 | · | -1 | 1 | 63* | 0
CCCC[C@H](CN(N=O)[C@@H](Cc1ccccc1)CN(C)N=O)N(CCc1ccccc1)N=O | 10 | -3 | -6 | 11 | 88* | 0
CCOC(=O)C1=C(c2ccccc2)NC(SCC(=O)Nc2ccc(C)cc2)=C(C#N)C1c1ccco1 (stereo not given) | -1 | -5 | -2 | -1 | · | 0
CCOc1c(Cl)cc(CNCC(C)C)cc1OC | · | -8 | · | · | 7 | ·
CC[C@@]1(C(=O)OC)N[C@H](CN(C)C(=O)Nc2ccc(F)cc2)[C@@H]2C(=O)N(Cc3ccccc3)C(=O)[C@@H]21 | -12 | · | 0 | 3 | 94* | 0
C[C@@H]1CCCCO[C@H](CN(C)C(=O)CCCN(C)C)[C@@H](C)CN([C@H](C)CO)C(=O)c2cc(NC(=O)CCC(F)(F)F)ccc2O1 | 2 | 8 | -1 | 0 | 30[16.7 µM] | 1.5*
CCOC(=O)N1CCN(C(=O)CCCn2c(=O)[nH]c3ccccc3c2=O)CC1 | · | 0 | · | 6 | -131 | ·
SMILES | Ecoli rRNA inh | PGC1a acetyl inh | ERAP1 HTS inh | Cneo AK release | Env fusion inh | FGF22 binding
COC(=O)C1=C(C)OC(N)=C(C#N)C1C1CCCCC1 (stereo not given) | -21* | 1 | 4 | 1 | · | 0
CNC[C@@H]1Oc2c(NC(=O)Nc3ccc4c(c3)OCO4)cccc2C(=O)N([C@H](C)CO)C[C@H]1C | 1 | 17 | 0 | -11 | -4[16.7 µM] | 0
COc1cc2c(cc1[N+](=O)[O-])-c1ccccc1C2 | · | -9 | -2 | 0 | 6 | 0
C[C@H]1CCCCO[C@@H](CN(C)C(=O)Nc2ccc(C(F)(F)F)cc2)[C@@H](C)CN([C@@H](C)CO)C(=O)c2cc(NS(=O)(=O)c3ccc(F)cc3)ccc2O1 | 6 | 1 | -2 | 9 | 61*[16.7 µM] | 0
N#CC1=C(N)OC2=C(CCc3ccccc32)C1c1ccccc1Cl (stereo not given) | -22* | -1 | -4 | 3 | · | 0
O=C(CNC(c1ccccc1)c1ccccc1)Nc1ccccc1Br | -33* | -15 | -3 | -1 | 18 | 0
COc1ccc(S(=O)(=O)NNC(=O)C23CC4CC(CC(C4)C2)C3)cc1[N+](=O)[O-] | 9 | · | 1 | · | 76* | 0
O=C(NC1CCCCCCC1O)c1ccccc1 (stereo not given) | 11 | 57* | 0 | · | 22 | 0
C[C@@H]1CN([C@H](C)CO)C(=O)c2ccccc2-c2ccccc2CO[C@H]1CN(C)C(=O)Nc1cccc(C(F)(F)F)c1 | -1 | -1 | -1 | -3 | 35[16.7 µM] | 0
COc1ccc(-n2c(C)nn(CCOc3ccccc3)c2=O)cc1 | -5 | 4 | 1 | · | 5 | 0
COc1cccc(NC(=O)CN(C)C(=O)c2cccc(S(=O)(=O)N3CCN(c4ccccc4)CC3)c2)c1 | -29* | · | -1 | 1 | 0 | 0
COCCN=c1scc(-c2cccs2)n1/N=C/c1ccc(O)c(O)c1O | 6 | · | 7 | · | 23 | 89*
C=CCCN(C(CC(C)C)C(=O)OC)S(=O)(=O)c1ccccc1Br (stereo not given) | -2 | -27 | 1 | -2 | 22 | 0
Nc1nonc1C(=O)NCCNCc1ccccc1OCc1ccccc1F | · | -3 | · | 1 | -67 | ·
COc1cc(CCC(=O)OCC(=O)Nc2c(F)cccc2F)cc(OC)c1OC | · | -5 | -3 | 0 | 6 | 0
CN1CCN(C(=O)/C(=C/c2ccccc2)c2ccccc2)CC1 | · | -15 | · | 1 | -8 | ·
CC(C)c1csc(CN2CCC(C(=O)Nc3cccc(-c4ccco4)c3)CC2)n1 | · | · | 0 | · | -3 | 44*
Cc1cc(-c2onc3ccc(Cl)cc23)ccc1O | -31* | -11 | -1 | -8 | -3 | 0
Cc1ccc(S(=O)(=O)Nc2ccc(NC(=O)Nc3cccc(C(F)(F)F)c3)cc2)cc1 | -39 | · | -1 | · | 20 | 0
CCCOCc1ccc(O)c2ncccc12 | -10 | 8 | 0 | -4 | 16 | 0
